Laboratory results published in ChEMBL document CHEMBL1121484, “Thrombin inhibitors. 2. Amide derivatives of N alpha-substituted L-arginine” (J Med Chem, 1980).

target: Prothrombin (Bos taurus) (UniProt P00735); assay: Percentage of rate of hydrolysis in 4 hr incubation by thrombin; format: functional; conditions: not given
Method in brief: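 Test compounds at 1 mM in 0.1 M Tris-HCl, pH 8.0, were incubated with thrombin (100 units in a 1.0 mL reaction) at 37 °C for 4 h. Hydrolysis rate was followed titrimetrically with a pH-stat and automatic burette at 37 °C and pH 8.0.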

Compound | Hydrolysis [%]
COCCNC(=O)C(CCCN=C(N)N)NS(=O)(=O)c1cccc2c(N(C)C)cccc12 (stereo not drawn) | 0
CCC1CCN(C(=O)C(CCCN=C(N)N)NS(=O)(=O)c2cccc3c(N(C)C)cccc23)CC1 (stereo not drawn) | 0
CCCCNC(=O)C(CCCN=C(N)N)NS(=O)(=O)c1cccc2c(N(C)C)cccc12 (stereo not drawn) | 0
CN(C)c1cccc2c(S(=O)(=O)NC(CCCN=C(N)N)C(=O)N3CCCCC3)cccc12 (stereo not drawn) | 0
CCCCN(C)C(=O)C(CCCN=C(N)N)NS(=O)(=O)c1cccc2c(N(C)C)cccc12 (stereo not drawn) | 0

target: Prothrombin (Bos taurus, UniProt P00735); assay: Bovine thrombin concentration at which clotting time was prolonged 2x over the control.; format: functional; conditions: read-out: I50
Method in brief: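 Clotting assay at 25 °C. The read-out was the time from thrombin addition to clot formation.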

Compound | IC50 [µM]
CCCCNC(=O)C(CCCN=C(N)N)NS(=O)(=O)c1cccc2c(N(C)C)cccc12 (stereo not drawn) | 2.1
CN(C)c1cccc2c(S(=O)(=O)NC(CCCN=C(N)N)C(=O)N3CCCCC3)cccc12 (stereo not drawn) | 1
CCCCNC(=O)C(CCCN=C(N)N)NS(=O)(=O)c1ccc2c(c1)CCCC2 (stereo not drawn) | 5
CCc1cc2cc(S(=O)(=O)NC(CCCN=C(N)N)C(=O)N3CCC(CC)CC3)ccc2oc1=O (stereo not drawn) | 1
CCC1CCN(C(=O)C(CCCNC(=N)N)NS(=O)(=O)c2ccc3c(c2)CCCC3)CC1 (stereo not drawn) | 0.7
CC1CCN(C(=O)C(CCCNC(=N)N)NS(=O)(=O)c2cccc3c2CCCC3)CC1 (stereo not drawn) | 1
CCCCN(CCCC)C(=O)C(CCCNC(=N)N)NS(=O)(=O)c1cccc2c(N(C)C)cccc12 (stereo not drawn) | 40
CC1CCN(C(=O)C(CCCN=C(N)N)NS(=O)(=O)c2cccc3ccccc23)CC1 (stereo not drawn) | 4
CCC1CCN(C(=O)C(CCCN=C(N)N)NS(=O)(=O)c2cc(OC)c3ccccc3c2)CC1 (stereo not drawn) | 1
CN(C)c1cccc2c(S(=O)(=O)NC(CCCNC(=N)N)C(=O)N3CCc4ccccc43)cccc12 (stereo not drawn) | 1
CC(=O)N1CCN(C(=O)C(CCCN=C(N)N)NS(=O)(=O)c2cccc3c(N(C)C)cccc23)CC1 (stereo not drawn) | 3.5
COCCNC(=O)C(CCCN=C(N)N)NS(=O)(=O)c1cccc2c1CCCC2 (stereo not drawn) | 40
CC1CCN(C(=O)C(CCCN=C(N)N)NS(=O)(=O)c2ccc3c(c2)CCCC3)CC1 (stereo not drawn) | 0.6
CCC1CCN(C(=O)C(CCCN=C(N)N)NS(=O)(=O)c2ccc3ccc(=O)oc3c2)CC1 (stereo not drawn) | 20
CN(C)c1cccc2c(S(=O)(=O)NC(CCCNC(=N)N)C(=O)N3CCCc4ccccc43)cccc12 (stereo not drawn) | 17
CCOCCNC(=O)C(CCCN=C(N)N)NS(=O)(=O)c1cccc2c(N(C)C)cccc12 (stereo not drawn) | 5
CCC1CCN(C(=O)C(CCCN=C(N)N)NS(=O)(=O)c2ccc3cc(C)ccc3c2)CC1 (stereo not drawn) | 0.5
N=C(N)NCCCC(NS(=O)(=O)c1cccc2ccccc12)C(=O)N1CCOCC1 (stereo not drawn) | 20
